Drawing on ChEMBL document CHEMBL1143293, “5-Substituted pyrido[2,3-d]pyrimidine, an inhibitor against three receptor tyrosine kinases” (Bioorg Med Chem Lett, 2009), this text covers IC50, minimal effective concentration and Activity for 7 molecules.

Series [1] deals with Platelet-derived growth factor receptor beta (Homo sapiens, UniProt P09619). In words: Inhibition of PDGFRbeta.
Series [2] relates to HUVEC. In words: Inhibition of rhFGF2-induced HUVEC proliferation. Type of series: functional, cell-based. The note with it: Homo sapiens; for minimal effective concentration: read-out: MEC. Summed up:
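HUVEC proliferation was induced with recombinant human FGF-2 in the presence of compound. Inhibition was reported as IC50 (μM) and as the minimum effective concentration.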

Series [3] deals with HUVEC. As to the kind of experiment: Cytotoxicity against HUVEC cells. Type of series: cell-based. The note with it: human. Summed up:
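Cytotoxicity was taken from HUVEC proliferation run without rhFGF-2 stimulation, and the value was reported as the minimum cytotoxic concentration.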

Series [4] deals with Fibroblast growth factor receptor 1 (Homo sapiens, UniProt P11362). As to the kind of experiment: Inhibition of human FGFR1 expressed in insect cells by HTRF method. Background: In TR-FRET formats the signal depends on donor and acceptor labels being close together.
For series [5], the target named is Vascular endothelial growth factor receptor 2 (Homo sapiens, UniProt P35968). In words: Inhibition of VEGFR2.
The target of series [6] is RAC-alpha serine/threonine-protein kinase (Homo sapiens) (UniProt P31749). In words: Inhibition of recombinant human FGF2-induced AKT phosphorylation in HUVEC cells by Western blot. Type of series: cell-based. (In general: In western blotting, separated proteins are transferred to a membrane and probed.)
The test system of series [7] is HUVEC. In words: Inhibition of recombinant human FGF2-induced ERK phosphorylation in HUVEC cells by Western blot. Type of series: cell-based.
Series [8] deals with c-Jun N-terminal kinase, JNK (Homo sapiens) (UniProt P45983+P53779+P45984). As to the kind of experiment: Inhibition of recombinant human FGF2-induced JNK phosphorylation in HUVEC cells by Western blot. Type of series: cell-based.
For series [9], the system named is HUVEC. As to the kind of experiment: Antiangiogenic activity in HUVEC cells assessed incomplete narrow tube formation after 4 hrs by tube formation assay. Type of series: functional, cell-based. The note with it: Homo sapiens. Summed up:
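HUVEC seeded onto wells coated with Matrigel, with compound present at 1, 3, 10 and 25 μM; FGF-2-stimulated and untreated controls included. After 4 h at 37 °C, cultures were fixed with glutaraldehyde and the length of the capillary-like tubes was measured. Data are means + SD of four wells from a representative experiment.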

Series [10] concerns the target Epidermal growth factor receptor (Homo sapiens, UniProt P00533).

Active and inactive are the calls of the source. The calls are words filed in the database; no cut-off is given here.

Platelet-derived growth factor receptor beta, sequence (P09619 whole entry): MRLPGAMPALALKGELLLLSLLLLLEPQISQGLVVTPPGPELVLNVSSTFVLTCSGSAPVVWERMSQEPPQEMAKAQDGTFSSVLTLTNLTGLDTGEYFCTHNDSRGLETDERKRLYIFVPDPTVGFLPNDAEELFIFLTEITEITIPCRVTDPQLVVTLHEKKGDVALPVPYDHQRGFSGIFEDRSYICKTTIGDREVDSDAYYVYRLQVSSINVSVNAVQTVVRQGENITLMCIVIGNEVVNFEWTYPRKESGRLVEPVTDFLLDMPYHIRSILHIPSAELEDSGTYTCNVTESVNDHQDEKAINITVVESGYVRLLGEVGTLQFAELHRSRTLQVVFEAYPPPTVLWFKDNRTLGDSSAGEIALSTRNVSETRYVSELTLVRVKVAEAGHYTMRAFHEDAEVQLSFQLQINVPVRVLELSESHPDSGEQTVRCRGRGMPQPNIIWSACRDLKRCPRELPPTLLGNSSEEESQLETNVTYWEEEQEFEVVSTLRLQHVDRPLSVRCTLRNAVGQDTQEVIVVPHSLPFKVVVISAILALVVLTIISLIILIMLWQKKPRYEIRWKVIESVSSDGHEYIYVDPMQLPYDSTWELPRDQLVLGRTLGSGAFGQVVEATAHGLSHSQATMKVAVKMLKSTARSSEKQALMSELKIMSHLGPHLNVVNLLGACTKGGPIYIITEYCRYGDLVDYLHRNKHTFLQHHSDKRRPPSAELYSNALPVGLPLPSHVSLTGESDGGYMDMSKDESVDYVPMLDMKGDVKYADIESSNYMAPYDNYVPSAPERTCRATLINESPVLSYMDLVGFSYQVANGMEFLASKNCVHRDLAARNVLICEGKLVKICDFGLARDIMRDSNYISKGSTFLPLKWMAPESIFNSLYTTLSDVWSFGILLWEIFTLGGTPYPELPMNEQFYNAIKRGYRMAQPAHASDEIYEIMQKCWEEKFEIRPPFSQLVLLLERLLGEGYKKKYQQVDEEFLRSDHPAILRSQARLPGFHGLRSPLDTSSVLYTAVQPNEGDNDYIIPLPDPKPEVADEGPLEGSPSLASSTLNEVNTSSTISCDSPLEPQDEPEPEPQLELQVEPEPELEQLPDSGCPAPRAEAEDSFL
Epidermal growth factor receptor, sequence (P00533 whole entry): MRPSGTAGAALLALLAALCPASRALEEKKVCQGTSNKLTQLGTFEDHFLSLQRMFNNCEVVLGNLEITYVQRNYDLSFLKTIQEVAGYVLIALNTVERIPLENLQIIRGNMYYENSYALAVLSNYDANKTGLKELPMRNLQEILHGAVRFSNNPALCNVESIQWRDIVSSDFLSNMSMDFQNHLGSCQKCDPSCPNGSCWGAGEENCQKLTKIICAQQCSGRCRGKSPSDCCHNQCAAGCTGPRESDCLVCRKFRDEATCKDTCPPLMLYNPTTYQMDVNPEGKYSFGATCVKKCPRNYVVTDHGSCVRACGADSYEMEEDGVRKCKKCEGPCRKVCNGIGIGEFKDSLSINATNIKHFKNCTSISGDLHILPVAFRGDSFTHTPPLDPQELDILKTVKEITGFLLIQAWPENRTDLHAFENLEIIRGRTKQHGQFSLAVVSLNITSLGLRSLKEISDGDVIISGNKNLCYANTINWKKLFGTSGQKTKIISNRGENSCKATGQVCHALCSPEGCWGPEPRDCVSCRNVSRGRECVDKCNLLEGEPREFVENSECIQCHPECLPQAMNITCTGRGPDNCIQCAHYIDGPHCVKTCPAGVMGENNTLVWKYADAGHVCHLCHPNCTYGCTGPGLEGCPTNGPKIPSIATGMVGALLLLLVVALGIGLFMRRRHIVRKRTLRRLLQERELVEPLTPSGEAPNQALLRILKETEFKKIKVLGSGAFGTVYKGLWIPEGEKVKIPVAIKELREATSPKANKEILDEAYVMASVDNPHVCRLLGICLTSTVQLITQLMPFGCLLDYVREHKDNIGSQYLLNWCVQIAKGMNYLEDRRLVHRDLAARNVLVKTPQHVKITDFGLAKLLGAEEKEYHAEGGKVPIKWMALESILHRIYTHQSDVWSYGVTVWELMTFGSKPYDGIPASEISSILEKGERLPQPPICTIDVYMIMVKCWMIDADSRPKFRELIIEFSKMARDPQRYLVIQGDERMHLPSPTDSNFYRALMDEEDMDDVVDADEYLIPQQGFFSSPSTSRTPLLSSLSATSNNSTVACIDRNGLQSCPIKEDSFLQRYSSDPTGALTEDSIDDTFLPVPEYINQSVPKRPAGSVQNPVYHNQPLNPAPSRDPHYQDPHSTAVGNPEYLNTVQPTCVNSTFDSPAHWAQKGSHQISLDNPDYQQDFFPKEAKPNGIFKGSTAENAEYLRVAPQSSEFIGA
Vascular endothelial growth factor receptor 2, sequence (P35968 whole entry): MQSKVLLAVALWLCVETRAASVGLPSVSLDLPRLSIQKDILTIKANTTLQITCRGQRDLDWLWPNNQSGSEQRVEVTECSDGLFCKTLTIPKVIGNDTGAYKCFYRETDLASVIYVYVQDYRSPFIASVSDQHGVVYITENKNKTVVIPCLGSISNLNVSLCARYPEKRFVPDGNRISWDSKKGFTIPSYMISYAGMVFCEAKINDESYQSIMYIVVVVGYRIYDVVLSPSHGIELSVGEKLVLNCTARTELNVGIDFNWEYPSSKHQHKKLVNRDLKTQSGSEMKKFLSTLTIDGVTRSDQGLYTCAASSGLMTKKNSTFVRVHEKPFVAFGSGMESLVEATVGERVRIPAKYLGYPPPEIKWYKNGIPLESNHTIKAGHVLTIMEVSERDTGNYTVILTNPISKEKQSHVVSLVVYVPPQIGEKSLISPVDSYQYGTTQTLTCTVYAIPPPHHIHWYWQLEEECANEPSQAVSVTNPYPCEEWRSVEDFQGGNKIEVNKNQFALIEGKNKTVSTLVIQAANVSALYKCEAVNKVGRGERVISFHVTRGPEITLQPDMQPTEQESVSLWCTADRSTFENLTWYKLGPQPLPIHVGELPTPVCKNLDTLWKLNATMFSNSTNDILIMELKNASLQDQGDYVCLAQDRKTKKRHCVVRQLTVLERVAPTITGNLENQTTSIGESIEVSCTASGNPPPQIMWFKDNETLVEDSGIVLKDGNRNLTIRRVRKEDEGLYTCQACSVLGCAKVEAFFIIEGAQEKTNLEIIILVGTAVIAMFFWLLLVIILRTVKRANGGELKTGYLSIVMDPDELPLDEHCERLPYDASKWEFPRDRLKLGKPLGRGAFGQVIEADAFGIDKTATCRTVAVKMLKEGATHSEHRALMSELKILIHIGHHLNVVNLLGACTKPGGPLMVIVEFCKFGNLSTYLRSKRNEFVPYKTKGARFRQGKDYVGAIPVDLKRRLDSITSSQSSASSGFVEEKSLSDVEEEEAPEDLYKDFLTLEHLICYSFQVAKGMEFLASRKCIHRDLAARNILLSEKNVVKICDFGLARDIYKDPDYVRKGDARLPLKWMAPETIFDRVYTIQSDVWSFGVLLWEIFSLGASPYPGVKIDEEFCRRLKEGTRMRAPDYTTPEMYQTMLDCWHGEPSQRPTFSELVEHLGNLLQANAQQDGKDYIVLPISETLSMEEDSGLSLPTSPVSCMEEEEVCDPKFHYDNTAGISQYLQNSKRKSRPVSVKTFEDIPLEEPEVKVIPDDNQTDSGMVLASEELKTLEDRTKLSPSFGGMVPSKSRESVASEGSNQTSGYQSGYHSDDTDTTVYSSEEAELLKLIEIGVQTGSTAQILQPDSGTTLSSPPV
Fibroblast growth factor receptor 1, sequence (P11362 whole entry): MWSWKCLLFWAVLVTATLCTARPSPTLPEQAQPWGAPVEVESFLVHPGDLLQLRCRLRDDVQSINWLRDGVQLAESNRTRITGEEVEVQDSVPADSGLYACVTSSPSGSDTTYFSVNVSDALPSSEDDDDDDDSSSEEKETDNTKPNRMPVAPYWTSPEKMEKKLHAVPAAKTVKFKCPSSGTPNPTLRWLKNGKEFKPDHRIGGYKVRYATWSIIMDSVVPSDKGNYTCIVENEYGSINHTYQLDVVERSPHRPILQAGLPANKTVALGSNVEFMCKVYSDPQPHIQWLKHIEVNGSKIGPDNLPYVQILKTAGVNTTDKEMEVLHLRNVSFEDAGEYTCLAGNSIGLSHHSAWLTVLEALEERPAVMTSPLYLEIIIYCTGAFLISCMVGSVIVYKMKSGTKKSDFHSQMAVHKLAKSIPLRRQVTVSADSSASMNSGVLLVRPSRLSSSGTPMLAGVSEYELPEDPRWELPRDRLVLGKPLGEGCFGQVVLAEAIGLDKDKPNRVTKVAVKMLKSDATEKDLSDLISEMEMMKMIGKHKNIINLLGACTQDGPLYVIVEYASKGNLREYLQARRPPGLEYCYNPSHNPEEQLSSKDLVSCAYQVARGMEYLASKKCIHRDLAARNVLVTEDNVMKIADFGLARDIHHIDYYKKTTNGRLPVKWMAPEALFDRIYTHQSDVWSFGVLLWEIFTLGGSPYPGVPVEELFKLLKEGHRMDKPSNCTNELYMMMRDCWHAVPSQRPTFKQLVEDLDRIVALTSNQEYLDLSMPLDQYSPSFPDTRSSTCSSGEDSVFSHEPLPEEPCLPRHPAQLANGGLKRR
RAC-alpha serine/threonine-protein kinase (Homo sapiens), sequence (P31749 whole entry): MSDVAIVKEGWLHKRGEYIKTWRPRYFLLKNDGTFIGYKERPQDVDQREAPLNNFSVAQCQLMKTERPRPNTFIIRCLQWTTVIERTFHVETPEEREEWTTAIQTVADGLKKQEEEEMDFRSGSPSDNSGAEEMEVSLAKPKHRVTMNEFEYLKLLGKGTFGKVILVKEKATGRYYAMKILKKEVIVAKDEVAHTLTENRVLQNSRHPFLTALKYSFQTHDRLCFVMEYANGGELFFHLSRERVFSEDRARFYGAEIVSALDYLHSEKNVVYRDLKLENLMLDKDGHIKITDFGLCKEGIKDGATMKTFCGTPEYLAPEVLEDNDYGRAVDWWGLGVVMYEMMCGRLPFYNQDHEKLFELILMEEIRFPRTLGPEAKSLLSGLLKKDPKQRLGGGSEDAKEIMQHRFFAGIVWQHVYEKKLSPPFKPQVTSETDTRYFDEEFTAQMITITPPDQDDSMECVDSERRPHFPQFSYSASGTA

As a reminder, the IC50 is the midpoint of a concentration-inhibition curve. High values mean a need for much substance, low ones inhibition by little substance. On to `Cc1[nH]c(/C=C2\C(=O)Nc3ccccc32)c(C)c1CCC(=O)O` [ORANTINIB], for which the IC50 in series [1] was 50 nM; with HUVEC [2], above 50000 nM. For the same molecule, the minimal effective concentration with HUVEC [2] was determined as 10 µM.

On to `Cc1[nH]c(/C=C2\C(=O)Nc3ccc(C(=O)NNc4ccc(C#N)cc4)cc32)c(C)c1CCC(=O)O`, for which the minimal effective concentration with HUVEC [2] is above 50 µM. This molecule displayed an Activity in the series with HUVEC [3] of 50 µM.

As to `Cc1[nH]c(/C=C2\C(=O)Nc3ccc(C(=O)NNc4ccc(C(F)(F)F)cc4)cc32)c(C)c1CCC(=O)O`, the minimal effective concentration with HUVEC [2] is 50 µM. In addition, the Activity with HUVEC [3] came out at 50 µM.

`Cc1[nH]c(/C=C2\C(=O)Nc3ccc(C(=O)NNc4ccccc4[N+](=O)[O-])cc32)c(C)c1CCC(=O)O`: in the series on HUVEC [2], the minimal effective concentration was determined as 50 µM. Also, the Activity in the series on HUVEC [3] is 50 µM.

With `Cc1[nH]c(/C=C2\C(=O)Nc3ccc(C(=O)NNc4ccccc4)cc32)c(C)c1CCC(=O)O`, the IC50 in [4] worked out at 100 nM; in [5], 70 nM; in series [1] it was 40 nM; with HUVEC [2] it was 27400 nM; in series [10] it was 3480 nM. Besides, the minimal effective concentration with HUVEC [2] came out at 10 µM. Further, the values for the Activity with HUVEC [3] and with HUVEC [9] were 50 µM and “Dose-dependent effect”, respectively. Also, the outcome (in series [6]; in the series with HUVEC [7]; in [8]) was Active.

Consider `COc1cc(OC)cc(-c2ccc3c(c2)NC(=O)/C3=C\c2[nH]c(C)c(CCC(=O)O)c2C)c1`, for which the IC50 is 520 nM in [4]; 930 nM in [5]; 780 nM in series [1]; 18200 nM in the series with HUVEC [2]; above 100000 nM in series [10].

As for `Cc1[nH]c(/C=C2\C(=O)Nc3ccc(C(=O)NNc4ccccc4Cl)cc32)c(C)c1CCC(=O)O`, the minimal effective concentration in the series with HUVEC [2] is 50 µM.
